OPRM1-OPRD1 ag: agonists of OPRM1-OPRD1 heterodimerization, primary screen, cell-based, luminescence; Mu-type opioid receptor (Homo sapiens) + Delta-type opioid receptor (Homo sapiens), …; cells; activation, % at 9.3 µM; hit rate 0.3% among 340,000; AID 504326, 2011;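 also: 0% = vehicle-treated cells and 100% = reference agonist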
HTR5A inv ctr: HTR5A inverse agonists in luminescence cell assay, primary screen, counter-screen for OPRM1-OPRD1 heterodimer inverse agonist project, full-deck HTS | 5-hydroxytryptamine receptor 5A (Homo sapiens), P47898 | inhibition, % at 9.3 µM | HTR5A cell line, inverse agonism | AID 504634, 2011 | hit rate 0.083% among 340,000; in the data active = inhibition mostly above about 23%, no sharp cut-off; inactive = mostly below about 18%;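 also: 0% = cells with DMSO and 100% = no-cell wells with DMSO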
Target sequence (P47898 whole entry, looked up): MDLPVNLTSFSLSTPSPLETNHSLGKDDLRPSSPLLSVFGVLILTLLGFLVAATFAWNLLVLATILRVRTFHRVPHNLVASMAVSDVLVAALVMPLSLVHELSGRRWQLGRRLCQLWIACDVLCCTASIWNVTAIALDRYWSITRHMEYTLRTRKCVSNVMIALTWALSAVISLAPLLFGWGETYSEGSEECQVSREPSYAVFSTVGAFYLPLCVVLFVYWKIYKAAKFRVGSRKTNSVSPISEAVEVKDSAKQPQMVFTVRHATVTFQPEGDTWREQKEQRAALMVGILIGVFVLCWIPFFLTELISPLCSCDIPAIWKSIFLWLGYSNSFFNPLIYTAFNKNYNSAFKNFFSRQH
HTR5A ag ctr: HTR5A agonists in luminescence cell assay, primary screen, counter-screen for OPRM1-OPRD1 heterodimer agonist project, full-deck HTS; 5-hydroxytryptamine receptor 5A (Homo sapiens), P47898; cell-based; activation, % at 9.3 µM; hit rate 0.61% among 340,000; AID 504692, 2011; in the data active = activation mostly above about 9.5%, no sharp cut-off; inactive = mostly below about 7.6%;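 also: 0% = cells with vehicle only and 100% = reference agonist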
MOR-DOR inv ag: inverse agonists of MOR-DOR heterodimerization, primary screen, cell-based, luminescence; hit rate 0.21% among 340,000; inhibition, % at 9.3 µM; cell-based MOR-DOR heterodimer luminescence, inverse agonism; Mu-type opioid receptor (Homo sapiens) + Delta-type opioid receptor (Homo sapiens), …; in the data active = inhibition above about 22%, passing the limit was not always enough;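 also: 0% = cells with DMSO and 100% = wells without cells with DMSO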
Lipid droplet: inhibitors of hepatocyte lipid droplet formation, primary screen, imaging, high-throughput imaging, BODIPY stain; inhibition, % at 6.5 µM; AML12 mouse hepatocytes, oleate lipid droplets; hit rate 0.4% among 240,000;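 active = lipid droplet intensity inhibited by at least 50%, with more than 500 cells counted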
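Assay system: AML12 mouse liver cells | Compound dosing: One dose, 6.5 µM compound | Read-out basis: Droplet intensity reduction, % inhibition | Measured by: Fluorescence imaging, 20x objective, two fields per well | Schedule: Overnight treatment with compound plus oleate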
MOR-DOR ag conf: agonists of MOR-DOR heterodimerization, confirmation, cell-based, luminescence; activation, % at 9.3 µM; cells, luminescence complementation; shares compounds with OPRM1-OPRD1 ag; hit rate 45% among 830; AID 504904, 2011;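 also: 0% = vehicle-treated cells and 100% = reference agonist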
HTR5A ag counter: HTR5A agonists in cells, counter-screen for OPRM1-OPRD1 heterodimer agonist project, cell-based, luminescence; shares compounds with OPRM1-OPRD1 ag; HTR5A agonist counterscreen; activation, % at 9.3 µM; hit rate 8% among 830; AID 504905, 2011; in the data active = activation above about 17%;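 also: 0% = vehicle-treated cells and 100% = reference agonist response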
Starred values were filed as active, the others as inactive. Compounds with a hit are over-represented: about 1.4% of the library has one in this group of screens. Rule as the data show it, unless noted: active = activation above about 18%; inactive = the rest.

COc1ccc(S(=O)(=O)N/N=C\c2ccc3c(c2)OCO3)cc1 was read as OPRM1-OPRD1 ag -0.2, HTR5A inv ctr -35.8, HTR5A ag ctr 7.4 and MOR-DOR inv ag 1.0.
`CCN(Cc1ccccc1)S(=O)(=O)c1ccc(C(=O)N(CCCN(C)C)c2nc3ccc(F)cc3s2)cc1` gave OPRM1-OPRD1 ag 412.5*, HTR5A inv ctr -1.4, HTR5A ag ctr 3.6, MOR-DOR inv ag inactive, Lipid droplet -9.0, MOR-DOR ag conf 0.3 and HTR5A ag counter 2.4.
For Cc1ccc(C(=O)C2C(c3ccc(-c4ccccc4[N+](=O)[O-])o3)NC(=O)NC2(O)C(F)(F)F)cc1 (stereo not given) the results were OPRM1-OPRD1 ag 21.2*, HTR5A inv ctr 0.2, HTR5A ag ctr 1.9, MOR-DOR inv ag -113.8, MOR-DOR ag conf 3.8 and HTR5A ag counter 4.7.
CCOC(=O)c1c(C)[nH]c(C(=O)OC/C(O)=C(\C#N)c2nc3ccccc3[nH]2)c1C was read as OPRM1-OPRD1 ag 32.3*, HTR5A inv ctr -18.6, HTR5A ag ctr 9.9*, MOR-DOR inv ag -195.7, Lipid droplet 3.6, MOR-DOR ag conf 41.0* and HTR5A ag counter 5.4.
Screening Cc1ccc(/C=N/NC(=O)CSc2nnc(-c3ccc(Cl)cc3)n2-c2ccc(Cl)cc2)o1 returned OPRM1-OPRD1 ag 36.7*, HTR5A inv ctr -31.5, HTR5A ag ctr 10.6, MOR-DOR inv ag -186.3, Lipid droplet -8.2, MOR-DOR ag conf 17.8 and HTR5A ag counter 17.2*.
Screening CC(=O)NS(=O)(=O)c1cccnc1Nc1ccc(Cl)cc1 returned OPRM1-OPRD1 ag -3.7, HTR5A inv ctr -6.3, HTR5A ag ctr 11.0, MOR-DOR inv ag 16.4 and Lipid droplet 10.0.
`Cc1cccc(NC(=S)NCC(c2ccccc2)N(C)C)c1` (stereo not given) gave OPRM1-OPRD1 ag 347.8*, HTR5A inv ctr -5.8, HTR5A ag ctr 2.0, MOR-DOR inv ag inactive, Lipid droplet -37.3, MOR-DOR ag conf 1.5 and HTR5A ag counter 2.4.
Screening Cc1ccc(C2(CCNCc3ccc(N(C)C)cc3)CCOC(C(C)C)C2)cc1 (stereo not given) returned OPRM1-OPRD1 ag 16.1, HTR5A inv ctr -6.0, HTR5A ag ctr 2.2 and MOR-DOR inv ag -84.2.
Screening CC(=O)NC1=NC(=O)/C(=C/c2cc(C)n(-c3ccc(NC(C)=O)cc3)c2C)S1 returned OPRM1-OPRD1 ag 59.9*, HTR5A inv ctr -47.1, HTR5A ag ctr -3.0, MOR-DOR inv ag -312.2, Lipid droplet 4.2, MOR-DOR ag conf 14.4 and HTR5A ag counter 4.3.
Screening Cc1oc(-c2cccc(F)c2)nc1CN(Cc1ccccc1)C[C@@H]1CCC(=O)N1 returned OPRM1-OPRD1 ag 28.7*, HTR5A inv ctr -16.7, HTR5A ag ctr 1.6, MOR-DOR inv ag -133.7, Lipid droplet 8.2, MOR-DOR ag conf 11.1 and HTR5A ag counter 2.7.
CCCn1c(SCC(=O)c2ccc3c(c2)NC(=O)CO3)nc2ccccc21 was read as OPRM1-OPRD1 ag 4.7, HTR5A inv ctr -16.7, HTR5A ag ctr 2.3, MOR-DOR inv ag -34.0 and Lipid droplet 2.0.
`Cc1cc(C(=O)Nc2ccccc2C(=O)O)c(C)o1` gave OPRM1-OPRD1 ag -2.6, HTR5A inv ctr 26.2, HTR5A ag ctr -0.2, MOR-DOR inv ag 13.8 and Lipid droplet -6.1.
`CCOc1ccc(NC(=O)NNC(=O)c2ccc(CC)s2)cc1` gave OPRM1-OPRD1 ag -4.8, HTR5A inv ctr 4.2, HTR5A ag ctr -1.5, MOR-DOR inv ag 22.3 and Lipid droplet 0.2.
Screening COc1ccc2c(CC(=O)Nc3ccccc3OC)coc2c1 returned OPRM1-OPRD1 ag -3.4, HTR5A inv ctr 3.4, HTR5A ag ctr -0.6, MOR-DOR inv ag 16.9 and Lipid droplet -63.0.
COc1ccc(CCNC(=O)CCOc2ccc(C)cc2)cc1OC was read as OPRM1-OPRD1 ag -2.0, HTR5A inv ctr 0.1, HTR5A ag ctr 2.9, MOR-DOR inv ag 10.3 and Lipid droplet 7.3.
`C/C(=N/Nc1ccccc1[N+](=O)[O-])c1ccc([N+](=O)[O-])cc1` gave OPRM1-OPRD1 ag -1.2, HTR5A inv ctr 1.9, HTR5A ag ctr -0.5, MOR-DOR inv ag 6.8 and Lipid droplet 11.5.
`CCCC/C(O)=C1\C(=O)CC(C)(C)CC1=NCCCCCC(=O)O` gave OPRM1-OPRD1 ag -1.4, HTR5A inv ctr -16.6, HTR5A ag ctr 6.0, MOR-DOR inv ag 7.6 and Lipid droplet -2.0.
COCCn1c(N)c(Sc2ccc(C)cc2)c(=O)[nH]c1=O was read as OPRM1-OPRD1 ag -1.2, HTR5A inv ctr 7.0, HTR5A ag ctr -3.5, MOR-DOR inv ag 7.9 and Lipid droplet 7.7.
COc1ccc2oc(C(=O)OC/C(O)=C(\C#N)c3nc4ccccc4[nH]3)c(C)c2c1 was read as OPRM1-OPRD1 ag 3.5, HTR5A inv ctr -0.2, HTR5A ag ctr 0.1, MOR-DOR inv ag -19.1 and Lipid droplet -1.0.
Screening CCc1ccc2nc(N(CCCN(C)C)C(=O)c3ccc(S(=O)(=O)N(C)C4CCCCC4)cc3)sc2c1 returned OPRM1-OPRD1 ag 19.1*, HTR5A inv ctr -24.8, HTR5A ag ctr 2.4, MOR-DOR inv ag -105.7, Lipid droplet -21.9, MOR-DOR ag conf 50.3* and HTR5A ag counter 3.0.
Screening COc1cccc(NC(=O)C(=O)N/N=C(\C)CC(=O)Nc2ccc(NC(C)=O)cc2)c1 returned OPRM1-OPRD1 ag -3.5, HTR5A inv ctr -36.9, HTR5A ag ctr -0.9, MOR-DOR inv ag 17.3 and Lipid droplet -1.7.
CC1=C(C(=O)Nc2ccccc2)C(c2ccc(C)cc2)N=C(Nc2nc3ccccc3o2)N1 (stereo not given) was read as OPRM1-OPRD1 ag 40.5*, HTR5A inv ctr -41.2, HTR5A ag ctr 2.8, MOR-DOR inv ag -218.6, MOR-DOR ag conf 34.1* and HTR5A ag counter 16.1.
Screening Nc1nc(SCC(=O)Nc2ccccc2)nc2nc3c(cc12)CCCC3 returned OPRM1-OPRD1 ag 35.4*, HTR5A inv ctr -51.7, HTR5A ag ctr 9.0, MOR-DOR inv ag -193.8, Lipid droplet 1.9, MOR-DOR ag conf 6.6 and HTR5A ag counter 4.6.
For CCOC(=O)C1(CCOc2ccccc2)CCN(Cc2cccc3c2OCO3)CC1 the results were OPRM1-OPRD1 ag 18.1*, HTR5A inv ctr 7.6, HTR5A ag ctr -2.6, MOR-DOR inv ag -93.0, Lipid droplet -16.1, MOR-DOR ag conf 13.5 and HTR5A ag counter 5.8.
COc1cccc(OCC(=O)NNC(=S)Nc2ccc(Cl)cc2Cl)c1 was read as OPRM1-OPRD1 ag -0.6, HTR5A inv ctr 8.7, HTR5A ag ctr -1.8, MOR-DOR inv ag 3.2 and Lipid droplet 0.5.

From PubChem
